Assay results published in ChEMBL document CHEMBL1649269, “In vitro activities of three new dihydrofolate reductase inhibitors against clinical isolates of gram-positive bacteria” (2009).
Values after ≈ are worked out from the molar mass of the structure shown.

Tests used:
[1] = test system: Staphylococcus aureus; test: Antimicrobial activity against methicillin-sensitive Staphylococcus aureus by agar dilution method; format: functional
Summary of the method: (§1)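 MICs against clinical MRSA or MSSA isolates by CLSI agar dilution, with S. aureus ATCC 29213 as control strain. Percentage of susceptible isolates was calculated from the MICs using CLSI breakpoints.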

[2] = test system: Staphylococcus aureus; test: Antimicrobial activity against methicillin-sensitive Staphylococcus aureus assessed as susceptible isolates by agar dilution method; format: functional; summary of the method: as §1
[3] = test system: Staphylococcus aureus; test: Antimicrobial activity against methicillin-resistant Staphylococcus aureus by agar dilution method; format: functional; summary of the method: as §1
[4] = test system: Staphylococcus aureus; test: Antimicrobial activity against Heterovancomycin-resistant Staphylococcus aureus by agar dilution method; format: functional
Summary of the method: (§2)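 Clinical S. aureus isolates classed as hVISA or VISA by population analysis profiling. MICs by CLSI agar dilution, with S. aureus ATCC 29213 as control strain.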

[5] = test system: Staphylococcus aureus; test: Antimicrobial activity against vancomycin-resistant Staphylococcus aureus by agar dilution method; format: functional; summary of the method: as §2
[6] = test system: Staphylococcus; test: Antimicrobial activity against Coagulase-negative Staphylococcus by agar dilution method; format: functional
Summary of the method: (§3)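 CLSI agar dilution MIC testing of clinical isolates of staphylococci and Listeria. S. aureus ATCC 29213 and S. pneumoniae ATCC 49619 served as control strains. The percentage of susceptible isolates was calculated from CLSI breakpoints.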

[7] = test system: Staphylococcus; test: Antimicrobial activity against Coagulase-negative Staphylococcus assessed as susceptible isolates by agar dilution method; format: functional; summary of the method: as §3
[8] = test system: Streptococcus sp. 'group A'; test: Antimicrobial activity against Group A Streptococcus by agar dilution method; format: functional
Summary of the method: (§4)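 Clinical isolates of beta-hemolytic streptococci, S. mitis and S. pneumoniae were tested by CLSI methodology, with Mueller-Hinton medium supplemented with 5% lysed horse blood. S. aureus ATCC 29213 and S. pneumoniae ATCC 49619 served as control strains. The percentage of susceptible isolates was derived from CLSI breakpoints.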

[9] = test system: Streptococcus sp. 'group A'; test: Antimicrobial activity against Group A Streptococcus assessed as susceptible isolates by agar dilution method; format: functional; summary of the method: as §4
[10] = test system: Streptococcus sp. 'group B'; test: Antimicrobial activity against Group B Streptococcus by agar dilution method; format: functional; summary of the method: as §4
[11] = test system: Streptococcus sp. 'group B'; test: Antimicrobial activity against Group B Streptococcus assessed as susceptible isolates by agar dilution method; format: functional; summary of the method: as §4
[12] = Antimicrobial activity against Group C Streptococcus by agar dilution method; format: functional; settings: Streptococcus sp. 'group C'; summary of the method: as §4
[13] = Antimicrobial activity against Group C Streptococcus assessed as susceptible isolates by agar dilution method; format: functional, Streptococcus sp. 'group C'; summary of the method: as §4
[14] = Antimicrobial activity against Group G Streptococcus by agar dilution method; format: functional; settings: Streptococcus sp. 'group G'; summary of the method: as §4
[15] = Antimicrobial activity against Group G Streptococcus assessed as susceptible isolates by agar dilution method; format: functional, Streptococcus sp. 'group G'; summary of the method: as §4
[16] = test system: Streptococcus pneumoniae; test: Antimicrobial activity against Streptococcus pneumoniae by agar dilution method; format: functional; summary of the method: as §4
[17] = test system: Streptococcus pneumoniae; test: Antimicrobial activity against Streptococcus pneumoniae assessed as susceptible isolates by agar dilution method; format: functional; summary of the method: as §4
[18] = test system: Corynebacterium sp.; test: Antimicrobial activity against Corynebacterium spp. by agar dilution method; format: functional
[19] = test system: Corynebacterium sp.; test: Antimicrobial activity against Corynebacterium spp. assessed as susceptible isolates by agar dilution method; format: functional
[20] = test system: Listeria monocytogenes; test: Antimicrobial activity against Listeria monocytogenes by agar dilution method; format: functional; summary of the method: as §3
[21] = test system: Listeria monocytogenes; test: Antimicrobial activity against Listeria monocytogenes assessed as susceptible isolates by agar dilution method; format: functional; summary of the method: as §3
[22] = test system: Streptococcus mitis; test: Antimicrobial activity against Streptococcus mitis assessed as susceptible isolates by agar dilution method; format: functional; settings: in the assay text read “broth dilution method” for “agar dilution method”; summary of the method: as §4
[23] = test system: Streptococcus mitis; test: Antimicrobial activity against Streptococcus mitis by broth dilution method
[24] = test system: Staphylococcus aureus; test: Antimicrobial activity against methicillin-resistant Staphylococcus aureus assessed as susceptible isolates by agar dilution method; format: functional; summary of the method: as §1
[25] = test system: Staphylococcus aureus; test: Antimicrobial activity against Heterovancomycin-resistant Staphylococcus aureus assessed as susceptible isolates by agar dilution method; format: functional
[26] = test system: Staphylococcus aureus; test: Antimicrobial activity against vancomycin-resistant Staphylococcus aureus assessed as susceptible isolates by agar dilution method; format: functional

Row | Compound | MIC50 [1] [µg/mL] | MIC90 [1] [µg/mL] | Activity [2] [%] | MIC50 [3] [µg/mL] | MIC90 [3] [µg/mL] | MIC50 [4] [µg/mL] | MIC90 [4] [µg/mL] | MIC50 [5] [µg/mL] | MIC90 [5] [µg/mL] | MIC50 [6] [µg/mL] | MIC90 [6] [µg/mL] | Activity [7] [%] | MIC50 [8] [µg/mL] | MIC90 [8] [µg/mL] | Activity [9] [%] | MIC50 [10] [µg/mL] | MIC90 [10] [µg/mL] | Activity [11] [%] | MIC50 [12] [µg/mL] | MIC90 [12] [µg/mL] | also measured
1 | COc1cc(Cc2cnc(N)nc2N)cc(/C=C/C(=O)N2N=Cc3ccccc3C2c2cnc(N(C)C)nc2)c1OC (configuration not stated) | 0.03 (≈ 0.053 µM) | 0.03 (≈ 0.053 µM) | 100 | 0.06 (≈ 0.106 µM) | 0.25 (≈ 0.442 µM) | 0.25 (≈ 0.442 µM) | 0.25 (≈ 0.442 µM) | 0.25 (≈ 0.442 µM) | 0.5 (≈ 0.884 µM) | 0.06 (≈ 0.106 µM) | 8 (≈ 14.1 µM) | 86 | 0.06 (≈ 0.106 µM) | 0.06 (≈ 0.106 µM) | 100 | 0.06 (≈ 0.106 µM) | 0.12 (≈ 0.212 µM) | 100 | 0.06 (≈ 0.106 µM) | 0.06 (≈ 0.106 µM) | MIC [8]: 0.06 µg/mL (≈ 0.106 µM); MIC [10]: 0.06 µg/mL (≈ 0.106 µM); Activity [13]: 100%; MIC [14]: 0.06 µg/mL (≈ 0.106 µM); MIC50 [14]: 0.06 µg/mL (≈ 0.106 µM); MIC90 [14]: 0.06 µg/mL (≈ 0.106 µM); Activity [15]: 100%; MIC50 [16]: 0.12 µg/mL (≈ 0.212 µM); MIC90 [16]: 0.25 µg/mL (≈ 0.442 µM); Activity [17]: 100%; MIC50 [18]: 0.12 µg/mL (≈ 0.212 µM); MIC90 [18]: 4 µg/mL (≈ 7.07 µM); Activity [19]: 83%; MIC [20]: 0.03 µg/mL (≈ 0.053 µM); MIC50 [20]: 0.03 µg/mL (≈ 0.053 µM); MIC90 [20]: 0.03 µg/mL (≈ 0.053 µM); Activity [21]: 100%; Activity [22]: 100%; MIC50 [23]: 0.03 µg/mL (≈ 0.053 µM)
2 | CN[C@H](CC(C)C)C(=O)N[C@H]1C(=O)N[C@@H](CC(N)=O)C(=O)N[C@H]2C(=O)N[C@H]3C(=O)N[C@H](C(=O)N[C@H](C(=O)O)c4cc(O)cc(O)c4-c4cc3ccc4O)[C@H](O)c3ccc(c(Cl)c3)Oc3cc2cc(c3O[C@@H]2O[C@H](CO)[C@@H](O)[C@H](O)[C@H]2O[C@H]2C[C@](C)(N)[C@H](O)[C@H](C)O2)Oc2ccc(cc2Cl)[C@H]1O [VANCOMYCIN] | 1 (≈ 0.69 µM) | 1 (≈ 0.69 µM) | 100 | 1 (≈ 0.69 µM) | 1 (≈ 0.69 µM) | 1 (≈ 0.69 µM) | 2 (≈ 1.38 µM) | 2 (≈ 1.38 µM) | 4 (≈ 2.76 µM) | 1 (≈ 0.69 µM) | 2 (≈ 1.38 µM) | 100 | 0.25 (≈ 0.173 µM) | 0.25 (≈ 0.173 µM) | 100 | 0.25 (≈ 0.173 µM) | 0.25 (≈ 0.173 µM) | 100 | 0.12 (≈ 0.0828 µM) | 0.5 (≈ 0.345 µM) | Activity [24]: 100%; Activity [25]: 96%; Activity [26]: 52%; MIC [12]: 0.12 µg/mL (≈ 0.0828 µM); Activity [13]: 100%; MIC [14]: 0.12 µg/mL (≈ 0.0828 µM); MIC50 [14]: 0.12 µg/mL (≈ 0.0828 µM); MIC90 [14]: 0.12 µg/mL (≈ 0.0828 µM); Activity [15]: 100%; MIC50 [16]: 0.12 µg/mL (≈ 0.0828 µM); MIC90 [16]: 0.25 µg/mL (≈ 0.173 µM); Activity [17]: 100%; MIC50 [18]: 0.25 µg/mL (≈ 0.173 µM); MIC90 [18]: 0.5 µg/mL (≈ 0.345 µM); MIC [20]: 1 µg/mL (≈ 0.69 µM); MIC50 [20]: 1 µg/mL (≈ 0.69 µM); MIC90 [20]: 1 µg/mL (≈ 0.69 µM); MIC50 [23]: 1 µg/mL (≈ 0.69 µM)
